The source made the active and inactive calls. The calls are words filed in the database; no cut-off is given here.
Legend:
[1] = biological target: Trace amine-associated receptor 1 (Mus musculus, UniProt Q923Y8); experiment: Agonist activity at mouse TAAR1 expressed in HEK293 cells coexpressing cAMP BRET biosensor assessed as induction of CAMP production after 20 mins by bioluminescence resonance energy transfer assay; format: functional, cell-based
In short: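 HEK-293 cells transiently transfected with mTAAR1 (or empty vector as control) plus EPAC cAMP BRET biosensor. Read started immediately after agonist addition, continuing ~20 min. IBMX 200 μM final present throughout. Initial screen at 10 μM; actives then run as dose-response. Emission read in 465−505 and 515−555 nm windows, acceptor/donor ratio taken. EC50 from nonlinear one-site fit; 4−6 independent experiments, mean ± SEM.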

Heart [2] = experiment: Reduction in cardiac out put in male Wistar rat heart assessed as aortic and coronary flow after 30 mins by Cardiac perfusion technique; format: functional, tissue-based; conditions: 0.5 h
In short: (§1)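 Male Wistar rats (275−300 g) were anesthetized with ether/air and given 1000 U heparin iv (femoral vein). The heart was excised and perfused as a working heart (atrial 20 cm, aortic 100 cm cannulae). After 5 min equilibration, it was perfused 60 min with buffer containing DMSO vehicle or escalating doses in DMSO. Cardiac output = aortic + coronary flow. 30-min values are expressed as % of baseline. IC50 from sigmoidal nonlinear regression; 3−7 hearts per group, mean ± SE.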

[3] = biological target: Trace amine-associated receptor 1 (Mus musculus) (UniProt Q923Y8); experiment: Agonist activity at mouse TAAR1 expressed in HEK293 cells coexpressing cAMP BRET biosensor assessed as induction of CAMP production after 20 mins by bioluminescence resonance energy transfer assay relative to control; format: functional, cell-based
In short: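 Transient co-transfection of HEK-293 cells with mTAAR1 and the EPAC cAMP BRET biosensor; empty vector as control. Assayed with IBMX at 200 μM final. Screened at 10 μM, then dose-response on actives. Read-out is the acceptor/donor ratio from the 465−505 and 515−555 nm windows; time courses read for about 20 min after agonist addition. EC50 from nonlinear regression (one site specific binding); 4−6 independent experiments, mean ± SEM.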

Mus musculus [4] = experiment: Induction of plasma glucose level in fasted CD1 mouse at 1.32 ug/kg, ip after 15 mins glucorefractometry relative to T0AM; format: functional, organism-based
In short: (§2)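 Male CD-1 mice were fasted 4 h (8 to 12 h) and given a single ip dose (1.32, 4 or 11 μg·kg−1) or saline; n = 10 per group. Tail-vein blood glucose was read by glucorefractometer 15 min after injection. One-way ANOVA with Student−Newman−Keuls post hoc test, P < 0.05; mean ± SEM.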

Heart [5] = experiment: Reduction in cardiac out put in male Wistar rat heart assessed as aortic and coronary flow at 40 uM within 10 mins by Cardiac perfusion technique relative to control; format: functional
Mus musculus [6] = experiment: Induction of plasma glucose level in fasted CD1 mouse at 4 ug/kg, ip after 15 mins glucorefractometry relative to T1AM; format: functional, organism-based; in short: as §2
Heart [7] = experiment: Reduction in cardiac out put in male Wistar rat heart assessed as aortic and coronary flow at 20 to 40 uM after 30 mins by Cardiac perfusion technique; format: functional, tissue-based; in short: as §1
Heart [8] = experiment: Reduction in cardiac out put in male Wistar rat heart assessed as aortic and coronary flow measured as rate of duration of experiment at 40 uM by Cardiac perfusion technique; format: functional

Sequence of Trace amine-associated receptor 1 (Mus musculus) (Q923Y8 whole entry): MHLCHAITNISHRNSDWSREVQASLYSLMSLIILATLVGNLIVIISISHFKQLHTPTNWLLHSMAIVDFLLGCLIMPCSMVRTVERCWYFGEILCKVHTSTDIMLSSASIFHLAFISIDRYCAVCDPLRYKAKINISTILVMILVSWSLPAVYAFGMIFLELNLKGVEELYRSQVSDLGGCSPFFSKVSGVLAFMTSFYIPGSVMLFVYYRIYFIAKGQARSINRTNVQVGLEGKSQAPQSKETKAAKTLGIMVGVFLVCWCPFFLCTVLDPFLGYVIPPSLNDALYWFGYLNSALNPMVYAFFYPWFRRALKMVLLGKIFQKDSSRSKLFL
Sequence of Trace amine-associated receptor 1 (Q923Y8 whole entry): as above

**Q.** NCCOc1ccc(Cc2ccc(N)cc2)cc1 was tested. Which EC50 [1] did it give?
**A.** 1700 nM

**Q.** And the IC50 (Heart [2])?
**A.** 34 µM

**Q.** What about the Emax [3] of the same molecule?
**A.** 40%

**Q.** And the Activity (Mus musculus [4])?
**A.** inactive

**Q.** Cc1cc(OCCN)ccc1Cc1ccc(N)cc1 was tested. Which EC50 [1] did it give?
**A.** 240 nM

**Q.** And the inhibition at 40 µM (Heart [5])?
**A.** 60%

**Q.** What about the Activity (Mus musculus [6]) of the same molecule?
**A.** Active

**Q.** And the IC50 (Heart [2])?
**A.** 30 µM

**Q.** What about the Emax [3] of the same molecule?
**A.** 75%

**Q.** What about the inhibition (Heart [7]) of the same molecule?
**A.** Active

**Q.** What about the Time (Heart [8]) of the same molecule?
**A.** 1 h

**Q.** Which IC50 (Heart [2]) does the source give for Nc1ccc(Cc2ccc(OCC(=O)O)cc2)cc1 here?
**A.** 30 µM

**Q.** What about the Activity (Mus musculus [4]) of the same molecule?
**A.** inactive

**Q.** For Cc1cc(OCC(=O)O)ccc1Cc1ccc(N)cc1, which IC50 (Heart [2]) is on record?
**A.** 30 µM

**Q.** What about the Activity (Mus musculus [4]) of the same molecule?
**A.** Active

**Q.** NCCc1ccc(Oc2ccc(O)cc2)c(I)c1 was tested. Which EC50 [1] did it give?
**A.** 189 nM

**Q.** What about the IC50 (Heart [2]) of the same molecule?
**A.** 27 µM

**Q.** With NCCc1ccccc1 [PHENETHYLAMINE] as the molecule, how does the EC50 [1] read?
**A.** 138 nM

**Q.** What does the source list for NCCc1ccc(Cc2ccc(N)cc2)cc1?
**A.** EC50 [1]: 800 nM; Emax [3]: 100%

**Q.** How did the EC50 [1] turn out when NCCOc1ccc(Cc2ccc(O)cc2)cc1 was run?
**A.** 2200 nM

**Q.** And the Emax [3]?
**A.** 80%

From ChEMBL document CHEMBL3580610, “Design, Synthesis, and Evaluation of Thyronamine Analogues as Novel Potent Mouse Trace Amine Associated Receptor 1 (mTAAR1) Agonists” (J Med Chem, 2015)
